Screening results (PubChem BioAssay)
GASC1 inh: inhibitors of human demethylase GASC-1 KDM4C. GST-KDM4C 2-372, H3K9me3 peptide, LANCE TR-FRET. Q9H3R0. inhibition, % at 12.5 µM. 96,000 tested, 0.15% active. AID 720574;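 active = mean replicate inhibition above about 25%, with at least 55% of replicates also reaching it, limit read from the data, passing the limit was not always enough; inconclusive = only one of those two conditions met; inactive = neither condition met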
Target sequence (Q9H3R0 2-372 limits assumed): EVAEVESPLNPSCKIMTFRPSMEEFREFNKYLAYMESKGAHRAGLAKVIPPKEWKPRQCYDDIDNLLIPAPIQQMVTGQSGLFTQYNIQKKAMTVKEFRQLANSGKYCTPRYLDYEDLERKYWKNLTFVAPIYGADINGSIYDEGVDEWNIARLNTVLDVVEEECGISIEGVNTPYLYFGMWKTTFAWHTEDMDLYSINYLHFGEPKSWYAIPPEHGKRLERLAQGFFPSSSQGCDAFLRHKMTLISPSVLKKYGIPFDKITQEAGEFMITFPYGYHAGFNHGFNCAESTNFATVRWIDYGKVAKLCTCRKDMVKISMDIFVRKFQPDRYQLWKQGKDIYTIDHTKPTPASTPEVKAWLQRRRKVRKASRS
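Test system – GST-tagged GASC-1 (JMJD2C) catalytic fragment, aa 2-372 · Medium – HEPES buffer, pH 7.5, plus ascorbate · Reagent – H3K9me3 peptide with Fe(II)/2OG · Compound – one test concentration per compound · Timing – 30 min reaction, 60 min detection, RT · Technique – TR-FRET with Eu antibody and ULight streptavidin, EDTA stop · Read-out basis – inhibition from TR-FRET ratio decrease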
T cruzi growth-1: T. cruzi proliferation inhibition | AID 624255 | T. cruzi beta-gal in NIH3T3, GalScreen luminescence, 90 h | inhibition, % at 8.34 µM | 77,000 tested, 5.9% active;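 active = mean inhibition above about 93%, with at least 55% of replicates each passing it, limit read from the data, passing the limit was not always enough; inconclusive = only one of those two conditions holds; inactive = neither condition holds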
IDH1 mut inh: IDH1 R132H (human) inhibition; IDH1 R132H reductase, diaphorase/resazurin fluorescence, 60 min; O75874; inhibition, % at 10 µM; 70,000 tested, 0.18% active; in the data active = inhibition above about 34%; inconclusive = no clear call, values can overlap the other calls; inactive = below about 11%;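 also: 0% = DMSO and 100% = no enzyme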
Target sequence (O75874 whole entry R132H): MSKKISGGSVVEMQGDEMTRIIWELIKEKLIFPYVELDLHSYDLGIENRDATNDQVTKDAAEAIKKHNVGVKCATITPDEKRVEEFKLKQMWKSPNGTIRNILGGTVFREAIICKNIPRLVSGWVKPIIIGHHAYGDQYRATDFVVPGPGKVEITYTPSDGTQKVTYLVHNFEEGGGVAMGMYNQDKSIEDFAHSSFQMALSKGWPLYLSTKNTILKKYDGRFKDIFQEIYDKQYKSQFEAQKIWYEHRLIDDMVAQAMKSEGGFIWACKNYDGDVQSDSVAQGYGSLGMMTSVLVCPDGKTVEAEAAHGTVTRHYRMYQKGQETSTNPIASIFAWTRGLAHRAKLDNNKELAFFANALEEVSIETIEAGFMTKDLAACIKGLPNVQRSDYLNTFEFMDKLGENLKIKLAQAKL
T cruzi growth-2: Trypanosoma cruzi proliferation inhibition; AID 651739; 5,600 tested, 72% active; inhibition, % at 8.35 µM; shares compounds with T cruzi growth-1; T. cruzi beta-gal in NIH3T3, GalScreen luminescence, 90 h;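 active = mean replicate inhibition above about 95% and at least 55% of replicates individually reaching it, limit read from the data; inconclusive = only one of the two criteria is met; inactive = neither criterion is met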
T cruzi growth-3: blocks T. cruzi growth in NIH3T3 host cells; 5,600 tested, 21% active; inhibition, % at 2.09 µM; shares compounds with T cruzi growth-1; T. cruzi beta-gal in NIH3T3, GalScreen luminescence, 90 h;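 active = mean inhibition above about 95%, with at least 55% of replicates also reaching it, limit read from the data; inconclusive = meets just one of the two conditions; inactive = meets neither condition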;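 also: plate controls were neutral control median for no effect and positive control median for full effect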
3T3 cytotox: cytotoxicity in mouse NIH/3T3 fibroblasts | AID 651742 | NIH/3T3 viability, CellTiter-Glo ATP luminescence, 90 h | shares compounds with T cruzi growth-1 | cytotoxicity (signal decrease), % at 8.35 µM | 5,600 tested, 14% active;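 active = mean signal decrease across replicates above about 35% based on untreated-well scatter, with enough replicates individually passing, limit read from the data; inconclusive = no rule stated though some were filed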;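 also: 0% = median of neutral control wells and 100% = median of positive control wells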
3T3 cytotox 2: NIH/3T3 (mouse) viability loss; 5,600 tested, 56% active; inhibition, % at 24.9 µM; shares compounds with T cruzi growth-1; NIH/3T3 viability, CellTiter-Glo ATP luminescence, 90 h;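 active = mean loss of cell viability signal at or above a set limit, and enough replicates individually reaching it; inconclusive = meets only the mean limit or only the replicate share; inactive = meets neither condition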;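 also: 0% = median of neutral control wells and 100% = median of positive control wells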
Active calls of the source: *; ? = inconclusive; nt = no result given. Many of the other results were omitted from the sample, so hits are more common in it than they were.

SMILES | GASC1 inh | T cruzi growth-1 | IDH1 mut inh | T cruzi growth-2 | T cruzi growth-3 | 3T3 cytotox | 3T3 cytotox 2
Cc1ccc(-c2ccc3c(c2)O[C@H](CN(C)C(=O)C2CCCCC2)[C@@H](C)CN([C@H](C)CO)S3(=O)=O)cc1 | 3 | 112* | -3 | 108* | 103* | -16 | 94*
Cc1noc(C)c1S(=O)(=O)Nc1cccc2c1O[C@@H](CN(C)Cc1ccc(-c3ccccc3)cc1)[C@@H](C)CN([C@@H](C)CO)C2=O | 1 | 27 | -2 | nt | nt | nt | nt
COc1ccc(NC(=O)Nc2ccc3c(c2)C(=O)N([C@H](C)CO)C[C@H](C)[C@@H](CN(C)C(=O)Nc2ccc(C(F)(F)F)cc2)OCCCC[C@@H](C)O3)cc1 | 0 | 112 | nt | nt | nt | nt | nt
C[C@@H]1CN([C@@H](C)CO)C(=O)Cc2cc(NC(=O)C3CCCCC3)ccc2O[C@@H]1CN(C)Cc1ccc(Cl)c(Cl)c1 | 0 | 84 | -9 | nt | nt | nt | nt
C/C=C/c1ccc2c(c1)O[C@H](CN(C)C(=O)Nc1ccc(F)cc1)[C@@H](C)CN([C@H](C)CO)S2(=O)=O | 3 | 39 | -1 | nt | nt | nt | nt
Cc1ccc(S(=O)(=O)N(C)C[C@H]2OCCCC[C@H](C)Oc3ccc(NS(=O)(=O)c4ccc(F)cc4)cc3C(=O)N([C@H](C)CO)C[C@H]2C)cc1 | -1 | 116* | nt | 98* | 72 | -33 | 40*
CC(C)(C)NC(=O)c1ccccc1SCc1ccc(F)cc1 | nt | nt | 0 | nt | nt | nt | nt
C[C@@H]1CCCCO[C@H](CN(C)C(=O)Nc2ccc(C(F)(F)F)cc2)[C@H](C)CN([C@@H](C)CO)C(=O)c2cc(NS(=O)(=O)c3cccs3)ccc2O1 | 20 | 81 | 0 | nt | nt | nt | nt
N#C[C@@H]1[C@H](c2ccc(-c3cncnc3)cc2)[C@H](CO)N1C(=O)C1CCC1 | 0 | 101* | nt | 28 | -66 | -13 | -18
O=C(c1cnccn1)N1CC[C@@H]2[C@H](CO)Nc3ccc(-c4ccccc4F)cc3[C@@H]21 | 0 | 97 | nt | nt | nt | nt | nt
CS(=O)(=O)N1CCCCN2[C@H](C1)[C@@H](c1ccc(C#Cc3ccccn3)cc1)[C@@H]2CO | -1 | 104* | nt | 112* | 45 | 6 | 1
COc1ccc(-c2ccc3n(c2=O)C[C@@H]2[C@@H](CO)[C@H](C(=O)N(C)C)N(CC4CCCC4)[C@H]32)cc1 | 9 | -4 | nt | nt | nt | nt | nt
C[C@H](CO)N1C[C@H](C)[C@H](CN(C)CC2CC2)OCCCC[C@H](C)Oc2ccc(NC(=O)C3CCCCC3)cc2C1=O | 1 | nt | 0 | nt | nt | nt | nt
CCC(=O)N1CCN(c2ccc(Cl)cc2NC(=O)COc2cc(C)c(Cl)c(C)c2)CC1 | nt | nt | 0 | nt | nt | nt | nt
O=C(c1cccc(F)c1)N1CC[C@@H]2[C@H]1c1cc(C#Cc3cccc(F)c3)ccc1N[C@@H]2CO | 2 | 103* | nt | 104* | 68 | -7 | 106*
C[C@H](CO)N1C[C@H](C)[C@@H](CN(C)Cc2cccnc2)Oc2cc(-c3ccccc3)ccc2S1(=O)=O | -2 | 84 | nt | nt | nt | nt | nt
C[C@H]1CN([C@@H](C)CO)S(=O)(=O)c2ccc(C3=CCCCC3)cc2O[C@@H]1CN(C)C(=O)c1ccccc1 | 0 | 95 | nt | nt | nt | nt | nt
CC(C)CC#Cc1ccc2c(c1)O[C@H](CN(C)C(=O)NC(C)C)[C@@H](C)CN([C@@H](C)CO)S2(=O)=O | -1 | 70 | -3 | nt | nt | nt | nt
COc1cc(C(C)CC(C)(O)CC(=O)O)oc(=O)c1C (centres undefined) | nt | nt | 1 | nt | nt | nt | nt
CN1C(=O)c2cc(NS(=O)(=O)c3ccc(F)cc3)ccc2OC[C@@H]2O[C@H](CC(=O)O)CC[C@H]21 | 0 | 103* | nt | -22 | -6 | 2 | 5
O=C(c1ccccn1)N1CC[C@@H]2[C@H]1c1cc(-c3ccccc3F)ccc1N[C@@H]2CO | 1 | 90 | nt | nt | nt | nt | nt
COc1ccc(NC(=O)Nc2ccc3c(c2)C(=O)N([C@H](C)CO)C[C@@H](C)[C@@H](CN(C)Cc2ccccc2)OCCCC[C@@H](C)O3)cc1 | -1 | 103* | nt | 111* | 83 | 8 | 53*
C[C@@H]1CN([C@@H](C)CO)S(=O)(=O)c2ccc(C#Cc3ccc(F)cc3)cc2O[C@@H]1CN(C)C(=O)NC1CCCC1 | -5 | 115* | 0 | 101* | 87 | -19 | 74*
Cc1cc(C)cc(N(C(C)C(=O)Nc2cccc(C(F)(F)F)c2)S(C)(=O)=O)c1 (centres undefined) | nt | nt | -1 | nt | nt | nt | nt
COc1ccc(/C=C/C(=O)O[C@@H]2[C@@H](O)[C@@H](O)[C@H](O[C@@H]3C=C(CO)[C@H]4[C@H](O[C@@H]5O[C@H](CO)[C@@H](O)[C@H](O)[C@H]5O)OC=C[C@H]43)O[C@H]2C)cc1 | nt | nt | 0 | nt | nt | nt | nt
SMILES | GASC1 inh | T cruzi growth-1 | IDH1 mut inh | T cruzi growth-2 | T cruzi growth-3 | 3T3 cytotox | 3T3 cytotox 2
C[C@H](CO)N1C[C@H](C)[C@H](CN(C)C(=O)Nc2ccccc2)OCCCC[C@H](C)Oc2ccc(NS(=O)(=O)c3cccs3)cc2C1=O | -2 | 42 | nt | nt | nt | nt | nt
COc1cccc(NC(=O)N(C)C[C@H]2Oc3cc(C#Cc4ccccc4)ccc3S(=O)(=O)N([C@H](C)CO)C[C@H]2C)c1 | nt | 85* | nt | 100* | 114* | 5 | 5
C[C@@H]1CCCCO[C@@H](CN(C)S(=O)(=O)c2ccccc2)[C@@H](C)CN([C@@H](C)CO)C(=O)c2cc(NS(=O)(=O)c3ccc(F)cc3)ccc2O1 | -1 | 85 | 2 | nt | nt | nt | nt
C[C@@H]1CN([C@@H](C)CO)S(=O)(=O)c2ccc(-c3cccc(F)c3)cc2O[C@@H]1CN(C)C | 1 | -6 | -1 | nt | nt | nt | nt
C[C@@H]1CCCCO[C@@H](CN(C)C(=O)Nc2ccc(C(F)(F)F)cc2)[C@H](C)CN([C@@H](C)CO)C(=O)c2cc(NS(=O)(=O)c3ccccc3)ccc2O1 | 0 | ? | nt | 96* | 113* | 15 | 14
Cc1ccccc1-c1ccc2c(c1)O[C@@H](CN(C)Cc1ccncc1)[C@@H](C)CN([C@@H](C)CO)S2(=O)=O | 0 | 90 | 0 | nt | nt | nt | nt
COC(=O)c1ccccc1NC(=O)CSc1nc(-c2ccc(F)cc2)cs1 | nt | nt | 1 | nt | nt | nt | nt
COc1ccc(N(CC(=O)Nc2ccc(Cl)c(Cl)c2)S(C)(=O)=O)cc1OC | nt | nt | 4 | nt | nt | nt | nt
CCCN(C)C[C@@H]1Oc2cc(C#Cc3cccc(F)c3)ccc2S(=O)(=O)N([C@@H](C)CO)C[C@@H]1C | 1 | 111* | 1 | 113* | 61 | 7 | 102*
Cc1ccc(-c2ccc3c(c2)O[C@@H](CN(C)Cc2ccc(F)cc2)[C@@H](C)CN([C@H](C)CO)S3(=O)=O)cc1 | 1 | 92 | 0 | nt | nt | nt | nt
COc1ccc(NC(=O)CSc2nnc(N)s2)cc1Cl | nt | nt | -1 | nt | nt | nt | nt
COc1cccc(C#Cc2cnc3c(c2)C(=O)N([C@H](C)CO)C[C@@H](C)[C@@H](CN(C)C(=O)C2CCCCC2)O3)c1 | -1 | 90 | -1 | nt | nt | nt | nt
COCCNC(=O)C[C@@H]1C[C@@H]2c3cc(N(C)C)ccc3O[C@@H]2[C@H](CO)O1 | ? | nt | -2 | nt | nt | nt | nt
CS(=O)(=O)N(CC(=O)Nc1cc(Cl)ccc1Oc1ccccc1)c1ccccc1F | nt | nt | 0 | nt | nt | nt | nt
C[C@@H]1CN([C@@H](C)CO)S(=O)(=O)c2ccc(C#Cc3ccccc3)cc2O[C@@H]1CN(C)C(=O)Cc1ccccn1 | -1 | 67 | 0 | nt | nt | nt | nt
CC(=O)Nc1cccc(NC(=O)CSc2ccccc2[N+](=O)[O-])c1 | nt | nt | 0 | nt | nt | nt | nt
